The source made the active and inactive calls. The rule behind the calls is not given here.
How the values were obtained:
NCI/ADR-RES [1] = experiment: Cytotoxicity against multidrug-resistance human MCF7/ADR cells after 48 hrs by MTT assay; format: functional, cell-based
Procedure, shortened: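 MCF-7/ADR cells grown in DMEM with 10% FBS, trypsinized, seeded at 4.5 × 10^4 cells/mL and held 24 h at 37 °C, 5% CO2. Compounds added in DMSO over 400 to 1 μg/mL. MTT read-out after 48 h exposure. Triplicate.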

NCI/ADR-RES [2] = experiment: Reversal fold, ratio of IC50 for doxorubicin alone to IC50 for doxorubicin in presence of compound in human MCF7/ADR cells after 48 hrs by MTT assay; format: functional
Procedure, shortened: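 MCF-7/ADR cells seeded at 4.5 × 10^3 per well. Doxorubicin serially diluted 0.008–25 μg/mL, with or without 5 μg/mL sample; verapamil 5 μg/mL as positive control. MTT after 48 h. Doxorubicin IC50 computed relative to untreated cells (100%). RF = IC50 doxorubicin alone / IC50 with sample. Triplicate.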

| Compound | Activity (NCI/ADR-RES [1]) | Ratio IC50 (NCI/ADR-RES [2]) |
| --- | --- | --- |
| CCCCCCCCCC(=O)O[C@H]1[C@H](O[C@@H]2[C@H]3OC(=O)CCCCCCCCC[C@H](CCCCC)O[C@@H]4O[C@H](C)[C@H](O)[C@H](O)[C@H]4O[C@H](O[C@H]2C)[C@@H]3O)O[C@@H](C)[C@H](O[C@@H]2O[C@@H](C)[C@H](OC(=O)[C@@H](C)CC)[C@@H](OC(=O)/C=C/c3ccccc3)[C@H]2O)[C@H]1O[C@@H]1O[C@@H](C)[C@H](O)[C@@H](O)[C@H]1O [PESCAPREIN XXIII] | inactive | 2.9 |
| CCCCCCCCCC(=O)O[C@H]1[C@H](O[C@@H]2[C@H]3OC(=O)CCCCCCCCC[C@H](CCCCC)O[C@@H]4O[C@H](C)[C@H](O)[C@H](O)[C@H]4O[C@H](O[C@H]2C)[C@@H]3O)O[C@@H](C)[C@H](O[C@@H]2O[C@@H](C)[C@H](OC(=O)[C@@H](C)CC)[C@@H](O)[C@H]2OC(=O)/C=C/c2ccccc2)[C@H]1O[C@@H]1O[C@@H](C)[C@H](O)[C@@H](O)[C@H]1O [PESCAPREIN XXIV] | inactive | 1.8 |
| CCCCCC(=O)O[C@H]1[C@H](O[C@@H]2[C@@H](O)[C@H]3OC(=O)CCCCCCCCC[C@H](CCCCC)O[C@@H]4O[C@H](C)[C@H](O)[C@H](O)[C@H]4O[C@@H]3O[C@H]2C)O[C@@H](C)[C@H](O[C@@H]2O[C@@H](C)[C@H](OC(=O)[C@@H](C)CC)[C@@H](OC(=O)/C=C/c3ccccc3)[C@H]2O)[C@H]1O[C@@H]1O[C@@H](C)[C@H](O)[C@@H](O)[C@H]1O [PESCAPREIN XXIX] | inactive | 3.2 |
| CCCCCCCCCCCC(=O)O[C@H]1[C@H](O[C@@H]2[C@H]3OC(=O)CCCCCCCCC[C@H](CCCCC)O[C@@H]4O[C@H](C)[C@H](O)[C@H](O)[C@H]4O[C@H](O[C@H]2C)[C@@H]3O)O[C@@H](C)[C@H](O[C@@H]2O[C@@H](C)[C@H](OC(=O)[C@@H](C)CC)[C@@H](O)[C@H]2OC(=O)/C=C/c2ccccc2)[C@H]1O[C@@H]1O[C@@H](C)[C@H](O)[C@@H](O)[C@H]1O [PESCAPREIN XXI] | inactive | 1.5 |
| CCCCCCCC(=O)O[C@H]1[C@H](O[C@@H]2[C@H]3OC(=O)CCCCCCCCC[C@H](CCCCC)O[C@@H]4O[C@H](C)[C@H](O)[C@H](O)[C@H]4O[C@H](O[C@H]2C)[C@@H]3O)O[C@@H](C)[C@H](O[C@@H]2O[C@@H](C)[C@H](OC(=O)[C@@H](C)CC)[C@@H](OC(=O)/C=C/c3ccccc3)[C@H]2O)[C@H]1O[C@@H]1O[C@@H](C)[C@H](O)[C@@H](O)[C@H]1O [PESCAPREIN XXVIII] | inactive | 2.3 |
| CCCCC[C@H]1CCCCCCCCCC(=O)O[C@H]2[C@@H](O)[C@H](O[C@H]3[C@H](O1)O[C@H](C)[C@H](O)[C@@H]3O)O[C@@H](C)[C@@H]2O[C@@H]1O[C@@H](C)[C@H](O[C@@H]2O[C@@H](C)[C@H](OC(=O)[C@@H](C)CC)[C@@H](OC(=O)/C=C/c3ccccc3)[C@H]2O)[C@@H](O[C@@H]2O[C@@H](C)[C@H](O)[C@@H](O)[C@H]2O)[C@H]1OC(=O)[C@@H](C)CC [PESCAPREIN XXVII] | inactive | 1.9 |
| CCCCCCCCCC(=O)O[C@H]1[C@H](O[C@@H]2[C@H]3OC(=O)CCCCCCCCC[C@H](CCCCC)O[C@@H]4O[C@H](C)[C@H](O)[C@H](O)[C@H]4O[C@H](O[C@H]2C)[C@@H]3O)O[C@@H](C)[C@H](O[C@@H]2O[C@@H](C)[C@H](OC(=O)C(C)C)[C@@H](OC(=O)/C=C/c3ccccc3)[C@H]2O)[C@H]1O[C@@H]1O[C@@H](C)[C@H](O)[C@@H](O)[C@H]1O [PESCAPREIN XXVI] | inactive | 3.7 |
| CCCCCCCCCCCC(=O)O[C@H]1[C@H](O[C@@H]2[C@H]3OC(=O)CCCCCCCCC[C@H](CCCCC)O[C@@H]4O[C@H](C)[C@H](O)[C@H](O)[C@H]4O[C@H](O[C@H]2C)[C@@H]3O)O[C@@H](C)[C@H](O[C@@H]2O[C@@H](C)[C@H](OC(=O)C(C)C)[C@@H](OC(=O)/C=C/c3ccccc3)[C@H]2O)[C@H]1O[C@@H]1O[C@@H](C)[C@H](O)[C@@H](O)[C@H]1O [PESCAPREIN XXV] | inactive | 2.1 |
| CCCCCCCCCC(=O)O[C@H]1[C@H](O[C@@H]2[C@@H](O)[C@H]3OC(=O)CCCCCCCCC[C@H](CCCCC)O[C@@H]4O[C@H](C)[C@H](O)[C@H](O)[C@H]4O[C@@H]3O[C@H]2C)O[C@@H](C)[C@H](O[C@@H]2O[C@@H](C)[C@H](O)[C@@H](OC(=O)[C@@H](C)CC)[C@H]2O)[C@H]1O[C@@H]1O[C@@H](C)[C@H](O)[C@@H](O)[C@H]1O [PESCAPREIN XXX] | inactive | 2.3 |
| COc1ccc(CCN(C)CCCC(C#N)(c2ccc(OC)c(OC)c2)C(C)C)cc1OC (centres undefined) [VERAPAMIL] | – | 21 |
